From PubChem BioAssay
AI-2 QS mod – Vibrio harveyi AI-2 quorum sensing modulation | 300,000 tested, 0.4% active | Vibrio harveyi JMH597 AI-2 luminescence/OD600 ratio, 9 h; hits give low values; strain lacks LuxN and CqsS sensors; 0 = neutral-control median | activity change, % at 7.5 µM | AID 2094; in the data active = activity change below about -75%, passing the limit was not always enough;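 note: luminescence divided by OD600 gain over 9 h not by final OD600 alone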
HTR2A ag – agonists of mouse serotonin 5-HT2A receptor (HTR2A); P35363; CHO-K1 mHTR2A beta-arrestin complementation, luminescence; percent of 30 µM serotonin response; activation, % at 7.6 µM; 360,000 tested, 0.66% active; AID 624169;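 active = activation above a run cutoff, the mean activation of all tested compounds plus 3 SD, cut at about 14% in these data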;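 note: 0% = plate median of compound wells and 100% = 30 µM serotonin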
bovine MsrA act – bovine methionine sulfoxide reductase A activation; purified bovine MsrA, absorbance read-out; activation, % at 10.6 µM; 360,000 tested, 0.3% active; AID 602163; in the data active = activation above about 7.5%;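 note: 0% = vehicle and 100% = reference activator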
MsrA inhibitor – inhibits bovine methionine sulfoxide reductase A. purified bovine MsrA, absorbance read-out. inhibition, % at 15.5 µM. 360,000 tested, 0.75% active; in the data active = inhibition above about 4.5%;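 note: 0% = vehicle wells with enzyme and 100% = reference inhibitor wells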
AHR activator – activators of human aryl hydrocarbon receptor. 320,000 tested, 2.5% active. P35869. AHR-responsive luciferase reporter cells, luminescence. activation, % at 5 µM; in the data active = activation above about 47%;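 note: 0% = vehicle wells and 100% = reference agonist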
Target sequence (P35869 whole entry, looked up): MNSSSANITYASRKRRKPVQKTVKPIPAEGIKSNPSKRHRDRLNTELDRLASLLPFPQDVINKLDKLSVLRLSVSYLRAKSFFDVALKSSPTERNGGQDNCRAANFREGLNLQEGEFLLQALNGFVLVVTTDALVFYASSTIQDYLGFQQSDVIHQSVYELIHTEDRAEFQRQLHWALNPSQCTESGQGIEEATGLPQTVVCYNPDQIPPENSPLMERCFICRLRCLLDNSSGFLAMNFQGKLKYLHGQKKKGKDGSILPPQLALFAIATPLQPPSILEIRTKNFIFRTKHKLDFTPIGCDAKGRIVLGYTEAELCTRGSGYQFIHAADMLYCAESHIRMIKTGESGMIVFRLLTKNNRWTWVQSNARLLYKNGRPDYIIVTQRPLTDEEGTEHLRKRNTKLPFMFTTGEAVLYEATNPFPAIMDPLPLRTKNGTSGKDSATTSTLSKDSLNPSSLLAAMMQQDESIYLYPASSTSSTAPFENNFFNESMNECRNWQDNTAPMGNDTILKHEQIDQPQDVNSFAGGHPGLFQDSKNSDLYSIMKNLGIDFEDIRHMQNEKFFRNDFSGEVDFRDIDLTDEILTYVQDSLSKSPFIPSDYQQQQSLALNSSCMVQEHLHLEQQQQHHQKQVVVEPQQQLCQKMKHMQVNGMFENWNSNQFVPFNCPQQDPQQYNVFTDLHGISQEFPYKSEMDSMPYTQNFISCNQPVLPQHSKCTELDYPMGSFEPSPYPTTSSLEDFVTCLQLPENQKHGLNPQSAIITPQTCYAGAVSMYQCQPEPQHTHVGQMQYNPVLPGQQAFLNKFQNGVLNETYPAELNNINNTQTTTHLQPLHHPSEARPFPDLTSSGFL
Tb MetRS inh – Trypanosoma brucei MetRS inhibition | inhibition, % at 11.9 µM | AID 624268 | 360,000 tested, 0.4% active | purified T. brucei MetRS, ATP depletion, Kinase-Glo luminescence;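 active = inhibition above a per-plate cutoff of the control wells' mean inhibition plus 3 SD, cut at about 5.5% in these data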;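 note: 0% = DMSO wells median and 100% = median of wells with control inhibitor compound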
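Test system: purified T. brucei MetRS enzyme. Also added: ATP, methionine and E. coli bulk tRNA substrates. Compound: 11.9 µM single point. Schedule: 15 min enzyme-compound preincubation, 2 h reaction, 10 min detection, 25 °C. Signal: luciferase luminescence of residual ATP, Kinase-Glo. Evaluation: percent inhibition versus plate control medians. Controls: DMSO wells, low control.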
Tb MetRS conf – Trypanosoma brucei MetRS inhibition confirmed | T. brucei MetRS enzyme, luminescence (ATP depletion) | shares compounds with Tb MetRS inh | AID 624412 | 1,400 tested, 93% active | inhibition, % at 11.9 µM; in the data active = inhibition above about 7%
Jurkat tox – Jurkat T cell cytotoxicity for MetRS hits. shares compounds with Tb MetRS inh. Jurkat cells viability, ATP luminescence. inhibition, % at 8.3 µM. 1,400 tested, 12% active; in the data active = inhibition above about 15%;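 note: 0% = vehicle and 100% = reference inhibitor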
TbMetRS FP orth – inhibits T. brucei methionyl tRNA synthetase in orthogonal FP test; shares compounds with Tb MetRS inh; purified T. brucei MetRS, fluorescence polarization; inhibition, % at 11.9 µM; 1,400 tested, 44% active; AID 651607; in the data active = inhibition above about 17%;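 note: 0% = vehicle wells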
An asterisk follows results filed as active; x = no result shown; ! = a repeat was not active. Hits are enriched below; roughly 4.4% of the tested compounds scored in any of these assays.

SMILES	AI-2 QS mod	HTR2A ag	bovine MsrA act	MsrA inhibitor	AHR activator	Tb MetRS inh	Tb MetRS conf	Jurkat tox	TbMetRS FP orth
CCN1C(=O)C(CC(=O)Nc2ccc(OC)cc2)N(CCc2ccc(OC)cc2)C1=S (centres undefined)	23	-1	-8	1	2	36*	51*	3	34*
N#CC(C#N)=NNc1ccc2cn[nH]c2c1	x	1	-14	1	x	9.9*	24*	30*	54*
O=C(N/N=C/c1cc2c(cc1Br)OCO2)c1c[nH]c2ccccc12	5	-5	1	2	14	3	x	x	x
C=CCN1C(=O)c2n[nH]c(COC)c2C1c1cccc(C(F)(F)F)c1 (centres undefined)	x	x	x	0	x	x	x	x	x
CCN1C(=O)C(CC(=O)Nc2ccc(Br)cc2)N(CCCc2ccccc2)C1=S (centres undefined)	15	-3	3	1	7	66*	77*	8	62*
COc1ccc(CNc2nc3ccccc3s2)cc1OC	9	6	-2	-1	42	0	x	x	x
Cc1ccc2nc(-c3ccc(SCC(=O)Nc4ccc5c(c4)OCCO5)nc3)[nH]c2c1	22	0	0	2	30	7.4*	8.6*	14	18*
O=C(C[C@H]1C(=O)N(Cc2cccnc2)C[C@@H]1Cc1ccccc1)Nc1ccc(Br)cc1	x	-1	-1	0	x	41*	67*	11	41*
CCOc1cccc(/C=N/NC(=S)Nc2ccccc2[N+](=O)[O-])c1O	51	7	-2	1	6	0	x	x	x
Brc1cnc2nc(SCc3nc4ccccc4[nH]3)[nH]c2c1	-35	0	-2	1	32	57*	85*	-2	65*
CCCc1nc2c(=O)n(C)c(=O)nc-2n(C)n1	x	3	2	1	x	17*	20*	73*	5
CC(C)c1ccc(NC(=S)NNC(=O)C2CC2)cc1	-5	0	-1	1	6	0	x	x	x
Cc1cc(O)cc(=O)n1-c1cccc(Br)c1	x	x	x	0	x	x	x	x	x
O=C(Cn1cnc2ccccc21)Nc1cccc([N+](=O)[O-])c1	33	-1	-1	0	3	81*	95*	6	71*
CN(C)C(=O)c1ccccc1Sc1ccc(Cl)cc1Cl	19	-4	-1	0	1	6.0*	16*	-5	3
CCN(CC)c1ccc(NC(=O)c2[nH]c(C)c(C(C)=O)c2C)c(C)c1	-18	-8	-8	1	2	-1	x	x	x
O=C(N[C@H](C(=O)N1CCC[C@H]1C(=O)NC1CCCC1)C1CCCCC1)c1ccccn1	x	x	x	-1	x	x	x	x	x
COc1ccccc1-c1cnc(C(O)c2cc(Cl)cc(Cl)c2)[nH]1 (centres undefined)	x	-4	1	0	x	67*	88*	3	69*
OC(c1cc(Cl)cc(Cl)c1)c1ncc(-c2ccccc2F)[nH]1 (centres undefined)	x	-2	0	0	x	30*	67*	5	43*
CN(C)/C=C(\C=N\OCc1ccc(Cl)cc1Cl)C(=O)Nc1ccc(Cl)c(Cl)c1	19	1	-2	-1	1	66*	9.2*	-4	3
CC1CC(C)CN(S(=O)(=O)c2ccc(C(=O)N3CCOCC3)cc2)C1 (centres undefined)	22	4	-4	-1	6	0	x	x	x
COC(=O)/C=C/c1cc(F)ccc1S(=O)(=O)NC(C)(C)C	18	1	-1	-1	4	0	x	x	x
O=C(c1ccc2c(c1)OCCO2)C1CCN(C(=O)Nc2ccc(F)cc2)CC1	11	4	-1	0	1	-1	x	x	x
CN(C)c1cccc(-c2cc(Nc3ccc(C(C)(C)C)cc3)ncn2)c1	x	-5	-3	0	x	0	x	x	x
Cc1cc(C)n(-c2nnc(C)n2/N=C/c2cc(Br)ccc2OCc2ccccc2)n1	42	-4	3	0	-3	6.4*	1	-2	4
SMILES	AI-2 QS mod	HTR2A ag	bovine MsrA act	MsrA inhibitor	AHR activator	Tb MetRS inh	Tb MetRS conf	Jurkat tox	TbMetRS FP orth
S=C(NCc1ccncc1)Nc1cc(Cl)cc(Cl)c1	-31	-11	-13	0	5	10*	23*	0	13
NC(=NCCCCCCN=C(N)/N=C(\N)Nc1ccc(Cl)cc1)/N=C(\N)Nc1ccc(Cl)cc1	30	-8	-1	-1	-1	45*!	53*	31*	51*
O=C(Cn1cnc2ccccc2c1=O)NCC(=O)N1CCN(Cc2ccc3c(c2)OCO3)CC1	x	2	-3	0	0	-2	x	x	x
Cc1cccc(NC(=O)CCNC(=O)c2ccc(Br)cc2)c1	5	-3	-4	0	11	31*	56*	1	70*
COCc1c(C(=O)OCC(=O)NCc2ccco2)oc2ccccc12	x	6	-1	-1	2	0	x	x	x
COc1ccc(Cc2nnc(NC(=O)Nc3ccccc3)s2)cc1OC	7	1	-1	0	21	7.0*	21*	6	15
O=c1c2cc(Br)ccc2[nH]c(=S)n1Cc1ccccc1	44	-1	0	3	4	7.7*	20*	0	13
Cn1c(CC(=O)Nc2ccccc2F)nnc1SCC(=O)NC1CCCCC1	20	3	0	1	3	79*	0	4	0
CCCCN(C(=O)c1ccc(C)o1)c1c(N)n(CC(C)C)c(=O)[nH]c1=O	x	-2	4	-1	0	0	x	x	x
O=C(CCCNC(=O)c1ccc(Cl)cc1)Nc1ccc(Br)cc1	1	-4	-9	0	71*	9.1*	60*	6	43*
C[C@H](O)[C@@H]1CN2CCc3c([nH]c4c(-c5ccccc5)cccc34)[C@@H]2C[C@@H]1N(C)C(=S)NCCc1ccccc1	x	x	x	-1	x	x	x	x	x
COC(=O)Cc1nnn2c1[C@H](C)[C@H](c1cccc(OC)c1OC)OCC2	x	x	x	0	x	x	x	x	x
Cc1cccc(NC(=S)NC(=O)c2cccs2)n1	30	-2	-7	2	24	0	x	x	x
CCCCc1c(-c2ccccc2OC)ncn1CCc1cccc(OC)c1	x	-4	-7	1	x	9.9*	23*	36*	1
Fc1ccc2[nH]c3c(NCCN4CCOCC4)ncnc3c2c1	-11	-1	-10	x	75*	27*	47*	14	20*
